Test results as given in ChEMBL document CHEMBL3352597, “Heck products of parthenolide and melampomagnolide-B as anticancer modulators that modify cell cycle progression” (Eur J Med Chem, 2014).
≈ marks a conversion by molar mass, not a printed value. Calls of active or inactive are those of the source. The rule behind the calls is not given here.

Tests used:
[1] = Solubility in serum (unknown origin); assay type: ADME
Oocyte [2] = assay: Induction of immature stage VI Xenopus oocyte maturation assessed as stimulation of progesterone-mediated maturation measured as germinal vesicle (nuclear) breakdown at 100 uM after overnight incubation; assay type: functional, cell-based
Summary of the method: (§1)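 Oocytes (20 per well) pre-treated overnight with compound (100 μM final, DMSO) or DMSO vehicle, then stimulated with 2 μg/ml progesterone. GVBD (animal-pole white spot) scored at the time 50% of DMSO controls reach GVBD. Rate relative to control: 1.0 means no difference, above 1.0 acceleration, below 1.0 delay, 0.0 no maturation. Differences over 20% followed up.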

Oocyte [3] = assay: Inhibition of immature stage VI Xenopus oocyte maturation assessed as inhibition of progesterone-mediated maturation measured as germinal vesicle (nuclear) breakdown at 100 uM after overnight incubation; assay type: functional, cell-based; summary of the method: as §1

Compound: C=C1C(=O)O[C@@H]2C3O[C@]3(C)CC/C=C(\C)CC[C@@H]12 (stereo partly drawn)
- solubility [1]: 169 µM (≈ 42 µg/mL)

Compound: C[C@@]12CC/C=C(/CO)CC[C@@H]3/C(=C\c4cccs4)C(=O)O[C@@H]3[C@@H]1O2
- Activity (Oocyte [2]): Active

Compound: C[C@@]12CC/C=C(/CO)CC[C@@H]3/C(=C\c4ccsc4)C(=O)O[C@@H]3[C@@H]1O2
- inhibition (Oocyte [3]): Active
